Bioassay records: PubChem BioAssay, The Scripps Research Institute Molecular Screening Center
ABHD4 inh – ABHD4 (mouse) inhibition, primary FP screen | purified mABHD4, FP-Rh probe fluorescence polarization | inhibition, % at 8.92 µM | AID 720543 | 0.54% of 370,000 active;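 active = inhibition exceeding the mean over every tested compound plus 3 SD, cut at about 30% in these data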;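 also: 0% = plate median of compound wells and 100% = S159A mutant with DMSO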
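Test system: mABHD4 protein; Read-out basis: % inhibition; Incubation: 45 min + 60 min at 25 °C; Repeats: single replicate; Technique: fluorescence polarization with parallel and perpendicular emission, 525/598 nm; Compound: 8.92 µM, single dose; Benchmarks: full inhibition S159A mutant plus DMSO, zero as sample-well median.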
HTRA1 inh – HTRA1 (human) protease inhibition. Q92743. recombinant HTRA1, FP-rhodamine activity-based probe, fluorescence polarization. inhibition, % at 5.96 µM. 0.5% of 340,000 active. AID 504803; in the data active = inhibition above about 36%;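 also: 0% = enzyme with DMSO and 100% = wells lacking enzyme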
PRMT1 inh – blocks human protein arginine methyltransferase 1. Q99873. 1.3% of 370,000 active. recombinant PRMT1, activity-based probe fluorescence polarization. inhibition, % at 2.79 µM;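 active = inhibition above about 21% made by adding two undisclosed values, limit read from the data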
TCR-CD3 inh – human TCR-CD3 binding inhibition. TAMRA-labeled TCR probe fluorescence, biochemical. inhibition, % at 9.4 µM. 0.37% of 360,000 active; in the data active = inhibition above about 19%;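 also: recombinant mutant TCR 2C K166C tagged with TAMRA read by polarization; 0% = receptor in buffer alone and 100% = receptor with positive control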
SIAE primary – blocks human sialic acid acetylesterase. Q9HAT2. SIAE FP-Rh probe binding, fluorescence polarization. inhibition, % at 9.66 µM. 0.69% of 370,000 active. AID 1053197;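 active = inhibition above a cutoff: mean of compounds within the control limits plus 3 SD of those, cut at about 17% in these data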;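 also: 0% = plate median of compound wells and 100% = probe without SIAE protein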
Target sequence (Q9HAT2 whole entry, looked up): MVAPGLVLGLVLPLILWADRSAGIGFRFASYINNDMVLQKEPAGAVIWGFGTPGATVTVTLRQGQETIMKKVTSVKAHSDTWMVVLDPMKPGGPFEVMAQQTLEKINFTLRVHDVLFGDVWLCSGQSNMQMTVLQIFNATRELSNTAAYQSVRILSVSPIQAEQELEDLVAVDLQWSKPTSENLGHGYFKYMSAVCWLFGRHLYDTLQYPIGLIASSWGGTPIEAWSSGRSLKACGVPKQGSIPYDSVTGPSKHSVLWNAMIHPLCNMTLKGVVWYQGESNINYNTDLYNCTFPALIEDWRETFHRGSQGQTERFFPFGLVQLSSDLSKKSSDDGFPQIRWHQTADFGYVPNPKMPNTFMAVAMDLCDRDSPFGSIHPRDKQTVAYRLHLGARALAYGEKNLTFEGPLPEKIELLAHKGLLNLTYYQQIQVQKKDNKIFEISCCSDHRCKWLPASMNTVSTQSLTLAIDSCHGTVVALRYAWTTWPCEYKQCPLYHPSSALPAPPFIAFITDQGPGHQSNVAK
PRMT1 confirm – PRMT1 (human) inhibition, FP confirmation | shares compounds with PRMT1 inh | recombinant His-PRMT1, activity-based probe fluorescence polarization | inhibition, % at 2.79 µM | 42% of 3,300 active;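 active = mean inhibition across replicates above the hit cutoff derived for the earlier primary screen, cut at about 22% in these data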
Numbers without * were called inactive. Compounds with a hit are over-represented: about 2.7% of the library has one in this group of screens.

`COc1ccc([C@H]2C[C@H](n3cc(-c4ccc(F)cc4)nn3)[C@@H](O)CN2C(=O)C2CCCCC2)cc1` gave ABHD4 inh -5, HTRA1 inh -27, PRMT1 inh 1, TCR-CD3 inh -7 and SIAE primary 10.
`CC1CCN(C2CC(=O)N(c3ccccc3)C2=O)CC1` (stereo not given) gave ABHD4 inh -1, HTRA1 inh 2, PRMT1 inh 81*, TCR-CD3 inh -3, SIAE primary 5 and PRMT1 confirm 4.
`COc1ccc(C(=O)N/N=C/c2ccc(OC)c(CN3CCCc4ccccc43)c2)cc1` gave ABHD4 inh -5, HTRA1 inh -15, PRMT1 inh -1, TCR-CD3 inh 6 and SIAE primary 4.
`CCCCc1c(O)nc(SCC(=O)Nc2cccc3ccccc23)n(-c2ccccc2OC)c1=O` gave ABHD4 inh -9, HTRA1 inh -2, PRMT1 inh 42*, TCR-CD3 inh -5, SIAE primary -6 and PRMT1 confirm 23*.
Screening Cc1cc(O)c(Sc2ncn[nH]2)cc1NS(=O)(=O)c1ccc(Cl)cc1 returned ABHD4 inh 3, HTRA1 inh 5, PRMT1 inh 2, TCR-CD3 inh 2 and SIAE primary 11.
O=C(O)c1ccc(-c2nc(-c3ccc(Cl)cc3Cl)cs2)cc1 was read as ABHD4 inh -16, HTRA1 inh 10, PRMT1 inh -3, TCR-CD3 inh 4 and SIAE primary 2.
For O=C1O[C@@H](c2ccccc2)C[C@@H](O)C(=O)CCc2ccccc21 the results were ABHD4 inh -3, PRMT1 inh -3, TCR-CD3 inh -2 and SIAE primary -6.
Screening CCOC(=O)C(=O)N(C)c1c(CC)nc2c(OCc3ccc(OC(F)F)cc3)cccn12 returned ABHD4 inh -5, PRMT1 inh -4, TCR-CD3 inh 1 and SIAE primary 1.
`Cn1cc(P(=O)(N2CCOCC2)N2CCOCC2)cc1P(=S)(N1CCOCC1)N1CCOCC1` gave ABHD4 inh 0, HTRA1 inh -3, PRMT1 inh 30*, TCR-CD3 inh 7, SIAE primary 8 and PRMT1 confirm 40*.
For CC(=O)OCC1=C(C(=O)OC(C)(C)C)N2C(=O)[C@@H](NC(=O)Cc3ccccc3)[C@H]2SC1 the results were ABHD4 inh 4, HTRA1 inh -15, PRMT1 inh 8, TCR-CD3 inh 6 and SIAE primary -4.
`O=[N+]([O-])c1c(NCCO)cc(N2CCCCCC2)c2nonc12` gave ABHD4 inh -2, HTRA1 inh -1, PRMT1 inh -2, TCR-CD3 inh 3 and SIAE primary 0.
`COC1=CC(=O)C(C2CC(=O)c3c(O)cc(O)cc3O2)=CC1=O` (stereo not given) gave ABHD4 inh 49*, HTRA1 inh 18, PRMT1 inh 48*, TCR-CD3 inh 3, SIAE primary 11 and PRMT1 confirm 89*.
For CCSc1nnc(NC(=O)CSc2sc3c(O)cc(=O)[nH]c3c2C#N)s1 the results were ABHD4 inh -16, HTRA1 inh -15, PRMT1 inh 27*, TCR-CD3 inh 14, SIAE primary -40 and PRMT1 confirm 10.
C=CCCC(=O)N1CCC(C(=O)NCC2COc3ccccc3O2)CC1 (stereo not given) was read as ABHD4 inh 0, PRMT1 inh 2 and SIAE primary 0.
Screening C[C@H](CO)N1C[C@H](C)[C@@H](CN(C)S(=O)(=O)c2ccccc2)Oc2c(NC(=O)Nc3ccc4c(c3)OCO4)cccc2C1=O returned ABHD4 inh 0, HTRA1 inh -9, PRMT1 inh -2, TCR-CD3 inh 3 and SIAE primary 2.
Screening COc1ccc(CCNC(=O)CC(=O)N/N=C\c2ccc(OCC(N)=O)cc2)cc1OC returned ABHD4 inh -10, HTRA1 inh -3, PRMT1 inh 3, TCR-CD3 inh -4 and SIAE primary 5.
Screening CCOC(=O)C1=C(CSc2nc3c(cc2C#N)CN(C)CC3)OC(N)=C(C#N)C1c1ccncc1 (stereo not given) returned ABHD4 inh 13, HTRA1 inh 14, PRMT1 inh 25*, TCR-CD3 inh 7, SIAE primary 3 and PRMT1 confirm 10.
Screening CC(C)[C@H](NS(=O)(=O)c1ccc(Cl)cc1)C(=O)OCC(=O)c1c(N)n(C)c(=O)n(C)c1=O returned ABHD4 inh 1, HTRA1 inh 5, PRMT1 inh 3, TCR-CD3 inh 1 and SIAE primary 8.
`O=C(NCCCc1ccccc1)[C@H](Cc1ccccc1)NC1(C(=O)NCCc2c[nH]c3ccccc23)CCOCC1` gave ABHD4 inh -12, PRMT1 inh -2 and SIAE primary 5.
